As usually defined, the clearance is a measure of how efficiently the substance is removed, as volume per time. A higher clearance goes with a high capacity for elimination. What is called EC50 is the concentration giving half of the maximal effect. In general, AUC refers to the area under the concentration-time curve, a measure of exposure. A higher AUC goes with more exposure. Usually Cmax stands for the maximum level reached in the sampled fluid or tissue.

Active and inactive are the calls of the source. No cut-off for these calls is given here.

Experimental findings from ChEMBL document CHEMBL1148736, “N-Acylthiadiazolines, a new class of liver X receptor agonists with selectivity for LXRbeta” (J Med Chem, 2007) are described below.

A short description of data set [1]: Clearance in C57BL/6 mouse at 5 mg/kg, iv. It is filed as ADME, organism-based. Also noted: dose 5 mg/kg, route intravenous. The following applies: in vivo. The essentials: (§1)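 Mouse PK study, IV and PO; compound formulated at 2.5 mg/mL in PEG300/Tween 80 (4:1). IV dose 5 mpk (AUC, Cmax, clearance, Vss); oral dose 20 mpk (AUC, Cmax, bioavailability, t1/2).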

The target of data set [2] is T1, Nuclear receptor subfamily 1 group I member 2 (Homo sapiens, UniProt O75469).
T1 sequence (O75469 whole entry): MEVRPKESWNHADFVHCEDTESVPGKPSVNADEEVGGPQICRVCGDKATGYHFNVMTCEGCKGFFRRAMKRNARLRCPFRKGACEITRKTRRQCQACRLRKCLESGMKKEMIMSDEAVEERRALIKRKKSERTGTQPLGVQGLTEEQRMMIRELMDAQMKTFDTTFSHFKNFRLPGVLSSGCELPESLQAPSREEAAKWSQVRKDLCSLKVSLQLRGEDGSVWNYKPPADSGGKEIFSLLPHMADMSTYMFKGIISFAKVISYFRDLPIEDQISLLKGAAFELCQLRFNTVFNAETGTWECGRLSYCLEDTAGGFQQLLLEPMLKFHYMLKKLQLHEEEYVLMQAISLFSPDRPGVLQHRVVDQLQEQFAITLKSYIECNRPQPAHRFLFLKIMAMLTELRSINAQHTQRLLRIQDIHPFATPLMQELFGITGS
Put plainly: Activity at PXR by cell based assay. The class given is functional.

The subject of a further data set is HepG2. Description: Increase in FAS gene expression in HepG2 cells at 1 uM relative to GW-3965. The class given is functional, Homo sapiens.
The subject of another data set is Macrophage. Put plainly: Induction of ABCA1 gene expression in LXRalpha deficient mouse macrophages. The class given is functional, cell-based. The essentials:
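Thioglycollate-elicited peritoneal macrophages from LXR-null mice, plated 24 h. Treated as for THP-1 without PMA: 2% lipoprotein-deficient serum medium, compound in DMSO for 24 h. ABCA1 mRNA by TaqMan qRT-PCR with 36B4 control, fold vs DMSO. Two concentrations used.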

Data set [3] deals with T2, Oxysterols receptor LXR-beta (Homo sapiens, UniProt P55055).
T2 sequence (P55055 whole entry): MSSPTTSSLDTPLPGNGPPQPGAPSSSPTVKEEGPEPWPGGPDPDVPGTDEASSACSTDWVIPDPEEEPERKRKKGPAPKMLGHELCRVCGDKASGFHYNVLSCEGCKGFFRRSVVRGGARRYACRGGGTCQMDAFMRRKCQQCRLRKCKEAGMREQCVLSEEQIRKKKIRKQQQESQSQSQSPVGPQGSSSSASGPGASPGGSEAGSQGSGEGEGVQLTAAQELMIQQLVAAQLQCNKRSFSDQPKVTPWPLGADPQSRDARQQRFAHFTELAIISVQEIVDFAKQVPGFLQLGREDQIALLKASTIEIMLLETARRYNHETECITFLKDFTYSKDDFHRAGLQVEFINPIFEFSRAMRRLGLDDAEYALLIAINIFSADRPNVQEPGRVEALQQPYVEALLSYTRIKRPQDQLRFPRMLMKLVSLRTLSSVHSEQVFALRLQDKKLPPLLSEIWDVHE
Description: Agonist activity at GAL-linked human LXRbeta expressed in THP1 cells assessed as stimulation of co-activator recruitment by FRET assay. It is filed as functional. The essentials: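 Cell-free TR-FRET coactivator recruitment: 20 nM His-tagged hLXRα or hLXRβ, 300 nM biotinylated SRC-1 peptide, Eu-anti-His antibody, APC-streptavidin. 12-point curves from 20 µM; 1 h at 37 °C. Duplicate. %E = maximal coactivator recruitment relative to reference dual agonist in same experiment.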

The nature of data set [4]: Stability in human liver microsomes at 1 uM after 30 mins. The class given is ADME, Microsome. The following applies: read-out: Stability. In short, it runs like this: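 Incubated at 1 µM with human liver microsomes; percent parent remaining measured at 30 min.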
(Microsomes from liver hold many membrane-bound enzymes, among them those of drug oxidation.)

Data set [5] deals with T3, Oxysterols receptor LXR-alpha (Homo sapiens, UniProt Q13133).
T3 sequence (Q13133 whole entry): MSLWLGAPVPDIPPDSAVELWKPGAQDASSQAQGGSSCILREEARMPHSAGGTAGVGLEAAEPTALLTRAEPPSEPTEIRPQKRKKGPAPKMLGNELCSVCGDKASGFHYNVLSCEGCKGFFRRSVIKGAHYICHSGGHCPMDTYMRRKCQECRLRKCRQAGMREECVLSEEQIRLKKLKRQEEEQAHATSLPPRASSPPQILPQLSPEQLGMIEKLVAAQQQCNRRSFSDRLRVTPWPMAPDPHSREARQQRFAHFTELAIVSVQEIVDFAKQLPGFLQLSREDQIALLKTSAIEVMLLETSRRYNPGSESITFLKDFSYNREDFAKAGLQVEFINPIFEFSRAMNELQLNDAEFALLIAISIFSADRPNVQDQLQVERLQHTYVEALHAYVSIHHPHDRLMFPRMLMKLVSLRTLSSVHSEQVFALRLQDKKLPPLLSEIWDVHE
Put plainly: Activity at human LXRalpha by Gal4 transactivation assay. The essentials:
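GAL4 DBD fused to hLXRα or hLXRβ LBD in pcDNA3, co-transfected into HepG2 with luciferase reporter. Cells in DMEM with 10% lipoprotein-deficient FBS, 7.5 µM lovastatin, 100 µM mevalonic acid. Ligand added 24 h post-transfection as 11-point curves from 10 µM; luciferase read after 16 h. Run in quadruplicate. %E = max fold induction vs max fold induction of reference dual agonist in same experiment.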

A short description of data set [6]: AUC in C57BL/6 mouse at 5 mg/kg, iv. The class given is ADME, organism-based. Also noted: dose 5 mg/kg, route intravenous. The settings on record: plasma. The essentials: as §1
Data set [7] in a line: Cmax in C57BL/6 mouse at 5 mg/kg, iv. It is filed as ADME, organism-based. Also noted: dose 5 mg/kg, route intravenous. The following applies: in vivo. In short, it runs like this:
as §1

Data set [8] has as its target Peroxisome proliferator-activated receptor (Homo sapiens) (UniProt P37231+Q07869+Q03181). Description: Activity at PPAR by cell based assay.

The compound `COc1cccc(C2SC(c3ccc(Cl)cc3)=NN2C(=O)c2c(F)cc(F)cc2F)c1OC` (racemic) returned a clearance in data set [1] of 12.2 mL/min/kg. In addition, the Activity entry in data set [2] was “Not Active”; with HepG2 it was 10%. Besides, the result with Macrophage was Active. Also, the EC50 in [3] amounted to 0.25 µM; in [5], 0.608 µM. Moreover, the remaining at 0.5 h, 1 µM in [4] was 70%. Further, in data set [6], the AUC was 7140 ng·h/mL. In [7], this compound gave a Cmax of 20.4 µM. In addition, the result in data set [8] was inactive.
